The source made the active and inactive calls. No cut-off for these calls is given here.
Columns and labels:
[1] = target: Eukaryotic translation initiation factor 2 subunit 1 (Homo sapiens) (UniProt P05198); test: Activation of eIF2alpha (unknown origin) assessed as fold stimulation ATF-4 surrogate eIF2alpha phosphorylation at 5 uM cell based Dual luciferase reporter assay; details: filed as activator
In short: (§1)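 Cells stably expressing firefly and renilla luciferase reporters were treated in 96-well plates at 10, 5, 2.5 and 1.25 µM and read with a dual glow luciferase kit. The firefly/renilla (F/R) ratio of each well was normalized to vehicle (DMSO) wells on the same plate, set at 1. Dose-response curves used triplicate points fitted to a logistic sigmoidal model.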

[2] = Antiproliferative activity against human CRL-2813 cells assessed as inhibition of cell growth measured after 5 days by SRB assay; format: functional, cell-based
In short: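 CRL-2813 cells in 96-well plates were kept for 5 days with 0.5 to 20 µM compound, then fixed in cold 10% trichloroacetic acid and stained with sulforhodamine B; bound dye absorbance was read. Percent growth was calculated as 100×[(T−T0)/(C−T0)] using day 5 treated, control and time-zero readings. IC50 is the concentration giving 50% growth inhibition.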

[3] = target: Eukaryotic translation initiation factor 2 subunit 1 (Homo sapiens) (UniProt P05198); test: Activation of eIF2alpha (unknown origin) assessed as fold stimulation ATF-4 surrogate eIF2alpha phosphorylation at 1.25 uM cell based Dual luciferase reporter assay; details: filed as activator; in short: as §1
MCF7 = test: Antiproliferative activity against human MCF7 cells transfected with HRI siRNA at 0.27 to 10 uM after 3 days by SRB assay; details: dose 0.27-10 µM, time 3.0 day
[4] = target: Eukaryotic translation initiation factor 2 subunit 1 (Homo sapiens) (UniProt P05198); test: Activation of eIF2alpha in human CRL-2813 cells assessed as increase in CHOP expression at 5 uM measured after 8 hrs Western blot analysis; format: cell-based
In short: (§2)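 CRL-2813 melanoma cells were grown in serum-containing, antibiotic-free medium to 70% confluence and treated with 5 µM compound for 8 hours. Lysates were made in M-PER on ice, protein was normalized by BCA, and samples were separated by SDS-PAGE. Blots were probed for CHOP, p27Kip1, cyclin D1 and β-actin.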

[5] = target: Eukaryotic translation initiation factor 2 subunit 1 (Homo sapiens) (UniProt P05198); test: Activation of eIF2alpha in human CRL-2813 cells assessed as decrease in cyclin D1 expression at 5 uM measured after 8 hrs Western blot analysis; format: cell-based; in short: as §2
CRL-2813 = test: Effect on p27Kip1 expression in human CRL-2813 cells at 5 uM measured after 8 hrs Western blot analysis; format: functional, cell-based; in short: as §2
[6] = target: Eukaryotic translation initiation factor 2 subunit 1 (Homo sapiens) (UniProt P05198); test: Activation of eIF2alpha in human CRL-2813 cells assessed as eIF2alpha phosphorylation at 5 uM measured after 2 hrs Western blot analysis; format: cell-based
In short: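 Adherent human melanoma CRL-2813 cells were grown in serum-containing, antibiotic-free medium to 70% confluence and exposed to 5 µM compound or vehicle for 2 hours. Cells were lysed in M-PER on ice, and protein was quantified by BCA and boiled in Laemmli buffer. Lysates were run on SDS-PAGE and immunoblotted for phospho-Ser51 eIF2α, total eIF2α and β-actin.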

Eukaryotic translation initiation factor 2 subunit 1 (Homo sapiens), sequence (P05198 whole entry): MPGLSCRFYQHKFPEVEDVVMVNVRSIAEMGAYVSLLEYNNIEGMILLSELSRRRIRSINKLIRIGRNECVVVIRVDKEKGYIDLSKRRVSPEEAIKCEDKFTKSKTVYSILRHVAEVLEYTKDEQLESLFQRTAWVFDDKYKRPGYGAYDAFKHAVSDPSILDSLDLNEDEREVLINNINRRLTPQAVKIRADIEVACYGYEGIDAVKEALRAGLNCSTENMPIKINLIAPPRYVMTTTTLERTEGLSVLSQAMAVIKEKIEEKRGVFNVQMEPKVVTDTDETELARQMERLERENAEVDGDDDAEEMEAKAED

| SMILES | fold change (FC) [1] | fold change (FC) [3] | IC50 ([2]; Homo sapiens, CRL2813, 120 h) [µM] | further results |
| --- | --- | --- | --- | --- |
| N#Cc1cc(F)cc(NC(=O)N[C@H]2CC[C@H](Oc3ccc(C(F)(F)F)cc3)C2)c1 | 8 | 2.4 | 1.9 |  |
| N#Cc1cccc(NC(=O)NC2CC(Oc3ccc(C(F)(F)F)cc3)C2)c1 (stereo in doubt; trans) [listing 1 of 2 here] |  |  |  | IC50 ([2]; crl-2813): 4.9 µM |
| O=C(Nc1cccc(C(F)(F)F)c1)NC1CCC(Oc2ccc(C(F)(F)F)cc2)CC1 (configuration not stated) | 9.2 | 3.6 | 0.9 |  |
| O=C(Nc1cccc(C(F)(F)F)c1)N[C@H]1CC[C@H](Oc2ccc(C(F)(F)F)cc2)C1 | 7 | 1.2 | 2.5 |  |
| O=C(Nc1ccc(F)c(F)c1)NC1CCC(Oc2ccc(C(F)(F)F)cc2)CC1 (trans isomer) | 5.6 | 2.9 | 1.3 |  |
| N#Cc1cccc(NC(=O)NC2CCC(Oc3ccc(C(F)(F)F)cc3)CC2)c1 (configuration not stated) | 6.1 | 1.9 | 1.6 |  |
| N#Cc1cc(NC(=O)NC2CC(Oc3ccc(C(F)(F)F)cc3)C2)cc(C(F)(F)F)c1 (trans isomer) [listing 1 of 2 here] | 10 | 4.4 |  | Activity (MCF7): inactive; Activity ([4]; filed as activator): Active; Activity ([5]; filed as activator): Active; Activity (CRL-2813): inactive; Activity ([6]; filed as activator): Active |
| N#Cc1cc(NC(=O)N[C@H]2CC[C@H](Oc3ccc(C(F)(F)F)cc3)C2)cc(C(F)(F)F)c1 | 8.3 | 3.1 | 1.2 |  |
| N#Cc1cc(NC(=O)NC2CCC(Oc3ccc(C(F)(F)F)cc3)CC2)ccc1F (configuration not stated) | 6.1 | 3.7 | 1.4 |  |
| N#Cc1cc(NC(=O)NC2CCC(Oc3ccc(C(F)(F)F)cc3)CC2)cc(C(F)(F)F)c1 (configuration not stated) | 13.8 | 5.7 | 0.35 | Activity (MCF7): inactive; Activity ([4]; filed as activator): Active; Activity ([5]; filed as activator): Active; Activity (CRL-2813): inactive; Activity ([6]; filed as activator): Active |
| N#Cc1cc(NC(=O)NC2CC(Oc3ccc(C(F)(F)F)cc3)C2)cc(C(F)(F)F)c1 (trans isomer) [listing 2 of 2 here] |  |  | 0.9 |  |
| N#Cc1cccc(NC(=O)NC2CC(Oc3ccc(C(F)(F)F)cc3)C2)c1 (stereo in doubt; cis) [listing 1 of 2 here] |  |  |  | IC50 ([2]; crl-2813): > 10 µM |
| O=C(Nc1cccc(F)c1F)NC1CCC(Oc2ccc(C(F)(F)F)cc2)CC1 (configuration not stated) | 9.9 | 4.7 | 1.6 | Activity ([4]; filed as activator): Active; Activity ([5]; filed as activator): Active; Activity (CRL-2813): inactive; Activity ([6]; filed as activator): Active |
| O=C(Nc1cccc(C(F)(F)F)c1)NC1CC(Oc2ccc(C(F)(F)F)cc2)C1 (trans isomer) [listing 2 of 2 here] |  |  | 3.4 |  |
| N#Cc1ccc(NC(=O)NC2CCC(Oc3ccc(C(F)(F)F)cc3)CC2)cc1F (trans isomer) | 10.4 | 5.5 | 0.46 | Activity (MCF7): inactive; Activity ([4]; filed as activator): Active; Activity ([5]; filed as activator): Active; Activity (CRL-2813): inactive; Activity ([6]; filed as activator): Active |
| N#Cc1cc(F)cc(NC(=O)NC2CCC(Oc3ccc(C(F)(F)F)cc3)CC2)c1 (configuration not stated) | 9.3 | 4.6 | 0.63 | Activity (MCF7): inactive; Activity ([4]; filed as activator): Active; Activity ([5]; filed as activator): Active; Activity (CRL-2813): inactive; Activity ([6]; filed as activator): Active |
| O=C(Nc1ccc(F)c(F)c1)NC1CC(Oc2ccc(C(F)(F)F)cc2)C1 (trans isomer) | 4.5 | 2.2 | 5.5 |  |
| O=C(Nc1cccc(C(F)(F)F)c1)NC1CC(Oc2ccc(C(F)(F)F)cc2)C1 (cis isomer) [listing 2 of 2 here] |  |  |  | IC50 ([2]; crl-2813): 2.6 µM |
| Cc1ccc(F)cc1NC(=O)NC1CC(Oc2ccc(C(F)(F)F)cc2)C1 (configuration not stated) | 1.4 | 0.7 | > 10 |  |
| N#Cc1cccc(NC(=O)NC2CC(Oc3ccc(C(F)(F)F)cc3)C2)c1 (stereo in doubt; cis) [listing 2 of 2 here] | 0.9 | 1.1 |  |  |

Continued, in another order:

| fold change (FC) [1] | fold change (FC) [3] | SMILES | IC50 ([2]; Homo sapiens, CRL2813, 120 h) [µM] | further results |
| --- | --- | --- | --- | --- |
| 6.2 | 1.2 | O=C(Nc1cccc(C(F)(F)F)c1)NC1CC(Oc2ccc(C(F)(F)F)cc2)C1 (cis isomer) [listing 1 of 2 here] |  |  |
| 5.3 | 2 | N#Cc1cc(F)cc(NC(=O)NC2CC(Oc3ccc(C(F)(F)F)cc3)C2)c1 (trans isomer) | 2.8 |  |
| 6.2 | 0.8 | O=C(Nc1cccc(F)c1F)NC1CC(Oc2ccc(C(F)(F)F)cc2)C1 (trans isomer) | 2.3 |  |
| 3.5 | 1.6 | N#Cc1cccc(NC(=O)NC2CC(Oc3ccc(C(F)(F)F)cc3)C2)c1 (stereo in doubt; trans) [listing 2 of 2 here] |  |  |
| 3.5 | 0.9 | O=C(Nc1ccc(F)c(F)c1)N[C@H]1CC[C@H](Oc2ccc(C(F)(F)F)cc2)C1 | 5.2 |  |
| 6.2 | 2.4 | N#Cc1ccc(NC(=O)NC2CCC(Oc3ccc(C(F)(F)F)cc3)CC2)c(F)c1 (configuration not stated) | 1.4 |  |
| 6.5 | 2.4 | O=C(Nc1cccc(C(F)(F)F)c1)NC1CC(Oc2ccc(C(F)(F)F)cc2)C1 (trans isomer) [listing 1 of 2 here] |  |  |
| 1.5 | 1 | N#Cc1ccc(F)c(NC(=O)NC2CCC(Oc3ccc(C(F)(F)F)cc3)CC2)c1 (configuration not stated) | > 10 | Activity [4]: inactive; Activity [5]: inactive; Activity (CRL-2813): inactive; Activity [6]: inactive |
| 1.6 | 0.8 | N#Cc1cccc(NC(=O)N[C@H]2CC[C@H](Oc3ccc(C(F)(F)F)cc3)C2)c1 | 6.5 |  |
| 1.3 | 1.4 | Cc1ccc(F)cc1NC(=O)N[C@H]1CC[C@H](Oc2ccc(C(F)(F)F)cc2)C1 | 8 |  |
| 8.4 | 4.3 | N#Cc1cc(NC(=O)NC2CC(Oc3ccc(C(F)(F)F)cc3)C2)cc(C(F)(F)F)c1 (cis isomer) |  |  |
| 1.5 | 1.8 | Cc1ccc(F)cc1NC(=O)NC1CCC(Oc2ccc(C(F)(F)F)cc2)CC1 (configuration not stated) | 5.3 | Activity ([4]; filed as activator): Active; Activity ([5]; filed as activator): Active; Activity (CRL-2813): inactive; Activity ([6]; filed as activator): Active |

— ChEMBL document CHEMBL4706490, “New activators of eIF2α Kinase Heme-Regulated Inhibitor (HRI) with improved biophysical properties” (Eur J Med Chem, 2020)
